Data: ChEMBL document CHEMBL2407075, “Sulphonamido-quinoxalines: search for anticancer agent” (Eur J Med Chem, 2013)

What was measured:
Format in all cases: functional
LOX IMVI = assay: Growth inhibition of human LOXIMVI cells after 48 hrs by sulforhodamine B assay
Summary of the method: (§1)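 Adherent cells in RPMI 1640 with 5% FBS and 2 mM L-glutamine were plated at 5000–40,000 cells/well and grown 24 h. Five concentrations (0.01–100 µM, DMSO stock) were added for 48 h at 37 °C. Cells were fixed with cold TCA (10% final) and stained with SRB, read at 515 nm. GI50 came from log concentration–growth curves against time-zero and control plates.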

CCRF-CEM [1] = assay: Growth inhibition of human CCRF-CEM cells assessed as cell growth at 10^-6 M after 48 hrs by sulforhodamine B assay; conditions: read-out: Activity
CCRF-CEM [2] = assay: Growth inhibition of human CCRF-CEM cells assessed as cell growth at 10^-7 M after 48 hrs by sulforhodamine B assay; conditions: read-out: Activity
SK-MEL-2 [3] = assay: Growth inhibition of human SK-MEL-2 cells assessed as cell growth at 10^-7 M after 48 hrs by sulforhodamine B assay; conditions: SK-MEL-2, 48 h, read-out: Activity
CCRF-CEM [4] = assay: Growth inhibition of human CCRF-CEM cells assessed as cell growth at 10^-4 M after 48 hrs by sulforhodamine B assay; conditions: read-out: Activity
SK-MEL-2 [5] = assay: Growth inhibition of human SK-MEL-2 cells assessed as cell growth at 10^-5 M after 48 hrs by sulforhodamine B assay; conditions: SK-MEL-2, 48 h, read-out: Activity
OVCAR-8 = assay: Growth inhibition of human OVCAR8 cells assessed as cell growth at 10^-5 M after 48 hrs by sulforhodamine B assay; conditions: OVCAR-8, 48 h, read-out: Activity
SK-MEL-28 = assay: Growth inhibition of human SK-MEL-28 cells assessed as cell growth at 10^-7 M after 48 hrs by sulforhodamine B assay; conditions: SK-MEL-28, 48 h, read-out: Activity
CCRF-CEM [6] = assay: Growth inhibition of human CCRF-CEM cells after 48 hrs by sulforhodamine B assay; conditions: read-out: LC50 (the source's name)
Summary of the method: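 Leukemia suspension cells in RPMI 1640 with 5% FBS and 2 mM L-glutamine were plated at 5000–40,000 cells/well and grown 24 h. Five concentrations (0.01–100 µM) were given for 48 h at 37 °C. Settled cells were fixed with 80% TCA (16% final) and SRB-stained, read at 515 nm. GI50 came from dose–response curves against time-zero and control plates.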

SK-MEL-2 [7] = assay: Growth inhibition of human SK-MEL-2 cells assessed as cell growth at 10^-6 M after 48 hrs by sulforhodamine B assay; conditions: SK-MEL-2, 48 h, read-out: Activity
CCRF-CEM [8] = assay: Growth inhibition of human CCRF-CEM cells assessed as cell growth at 10^-5 M after 48 hrs by sulforhodamine B assay; conditions: read-out: Activity
HCT-15 = assay: Growth inhibition of human HCT15 cells assessed as cell growth at 10^-6 M after 48 hrs by sulforhodamine B assay; conditions: HCT-15, 48 h, read-out: Activity
CCRF-CEM [9] = assay: Growth inhibition of human CCRF-CEM cells assessed as cell growth at 10^-8 M after 48 hrs by sulforhodamine B assay; conditions: read-out: Activity
HT-29 = assay: Growth inhibition of human HT-29 cells after 48 hrs by sulforhodamine B assay; conditions: HT-29, 48 h; summary of the method: as §1
SF-295 = assay: Growth inhibition of human SF295 cells after 48 hrs by sulforhodamine B assay; conditions: SF-295, 48 h; summary of the method: as §1
[10] = read-out: LC50 (the source's name)

SMILES	TGI (LOX IMVI) [µM]	CC50 (LOX IMVI; [10]) [µM]	growth at 1 µM (CCRF-CEM [1]) [%]	growth at 0.1 µM (CCRF-CEM [2]) [%]	growth at 0.1 µM (SK-MEL-2 [3]) [%]	growth at 100 µM (CCRF-CEM [4]) [%]	growth at 10 µM (SK-MEL-2 [5]) [%]	growth at 10 µM (OVCAR-8) [%]	growth at 0.1 µM (SK-MEL-28) [%]	CC50 (CCRF-CEM [6]) [µM]	growth at 1 µM (SK-MEL-2 [7]) [%]	growth at 10 µM (CCRF-CEM [8]) [%]	growth at 1 µM (HCT-15) [%]	growth at 0.01 µM (CCRF-CEM [9]) [%]	GI50 (HT-29) [µM]	CC50 (HT-29; [10]) [µM]	GI50 (SF-295) [µM]	CC50 (SF-295; [10]) [µM]
O=S(=O)(Nc1ccc(Cl)cc1)c1ccc2nc(-c3ccccc3)c(-c3ccccc3)nc2c1	> 100	> 100	79	91	99	64	-56	6	96	> 100	99	-40	87	88	–	–	–	–
O=S(=O)(Nc1ccccn1)c1ccc2nc(-c3ccccc3)c(-c3ccccc3)nc2c1	–	–	–	–	–	–	–	–	–	–	–	–	–	–	1.78	> 100	1.87	100
